Measurements: ChEMBL document CHEMBL4513216, “Probing the Open Global Health Chemical Diversity Library for Multistage-Active Starting Points for Next-Generation Antimalarials” (ACS Infect Dis, 2020)

Experiment: Toxicity liver stage against HepG2, at 10uM
Format: cell-based
Set-up: test concentration 10 uM, cell line HepG2-A16-CD81EGFP
Details: human, HepG2-A16-CD81EGFP cells; read-out: INHIBITION
In short: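 Uninfected HepG2-A16-CD81EGFP cells, 3 × 10^3 per well, 1536-well, plated on prespotted compound at 10 μM final, parasite-free screening media added to match infected plates; puromycin 10 μM positive, DMSO 0.5% negative; run in parallel with 48 h PbLuc assay at 37 °C, 5% CO2; viability by CellTiter-Glo luminescence, normalized to controls.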

Compound | cytotoxicity at 10 µM [%]
O=C(N1CCOCC1)N1CCOC[C@H](Oc2ccc(C(F)(F)F)cc2)C1 | 1.27
COc1ccc(-c2noc([C@@H]3C[C@@H](O)CN3C3CCCCC3)n2)cc1 | 3.25
CC(C)COC(=O)N1[C@@H](c2ccco2)[C@@H](CO)C[C@]12CCCCNC2=O | 1.19
COCCn1ccc2ccc(C(=O)N3CCN(C(C)=O)CC3)cc21 | -8.6
CC(C)CS(=O)(=O)Nc1ccc2c(c1)OCC(C)(C)C(=O)N2C | -0.123
COCC(C)NC(=O)c1nnn(-c2ccc(Br)cc2)n1 (stereo not drawn) | -0.712
CCOC(=O)C1CN(S(C)(=O)=O)Cc2ncn(CC)c21 (stereo not drawn) | 6.74
Cc1noc([C@]23COC[C@H]2CN(S(C)(=O)=O)C3)n1 | 10.4
Cc1cncc(C(=O)N2CCc3ncc(Cn4cccn4)n3CC2)c1 | 14.3
O=C(NC1CC1)N1CCOCC2(C1)CN(c1ccccc1)C(=O)CO2 (stereo not drawn) | -1.37
CC1=N[C@@]2(CC[C@@H]3CN(C(=O)NCC(C)C)C[C@@H]32)C(=O)N1CC(C)C | 2.68
CN(C)Cc1nnc2n1CCN(Cc1cccnc1)C2 | -0.588
CN(C)C(=O)c1nn(C)c2c1CN(Cc1ccoc1)C2 | -6.28
Cc1cnc(C(=O)N2CCCC3(CCN(c4cnn(C)c4)C3=O)C2)cn1 (stereo not drawn) | -5.79
Cn1cc(N2CCC3(CCCN(C(=O)c4ccnn4C)C3)C2=O)cn1 (stereo not drawn) | -1.55
Cc1nn(C)c2c(N3CCN(C(=O)C(C)C)CC3)ncnc12 | 6.78
CCc1cc(C(F)(F)F)n2nc(C3CCCN3C(=O)COC)cc2n1 (stereo not drawn) | 3.01
CN(Cc1ccc(F)cc1)CC1(O)CCN(C(=O)c2ccn(C)n2)C1 (stereo not drawn) | -6.41
CC1CCCCN1c1nc2c(c(=O)[nH]1)CCN(Cc1ccc(O)cc1)C2 (stereo not drawn) | 5.74
COCc1ccccc1C(=O)NS(=O)(=O)CCCC#N | 5.24
CC(NC(=O)c1cc(C(C)C)[nH]n1)C(=O)Nc1ccccc1 (stereo not drawn) | 10.8
Cc1cccc(CS(=O)(=O)Cc2ccn(C)c(=O)c2)c1 | 2.29

Compound | cytotoxicity at 10 µM [%]
CCS(=O)(=O)NC1CCCN(c2cc(C)ccc2F)C1=O (stereo not drawn) | 3.07
CCC1CCCCN1S(=O)(=O)c1c(C)noc1C (stereo not drawn) | -9.35
Cc1c(F)cccc1S(=O)(=O)Nc1noc(C(C)C)n1 | 7.21
CC(=O)NCc1ccc(S(=O)(=O)NC(=O)c2ccc3c(c2)COC3)s1 | -1.8
Cc1nn(C)c2ncc(NC(=O)N(C)Cc3cc(Cl)cn3C)cc12 | 2.73
CCC(C)C(=O)N(CC(=O)OC)c1cccc(C)n1 (stereo not drawn) | -4.31
CC(Cn1cccn1)NC(=O)CCc1nc(C(C)(C)C)no1 (stereo not drawn) | 14.5
O=C(COc1ccc2c(c1)OCC2O)NCc1ccco1 (stereo not drawn) | 0.878
CCOc1ccc(NC(=O)NCCS(=O)(=O)CC)cc1C | -3
Cc1ccc2c(c1)CCC2NC(=O)N1CCC(C(N)=O)CC1 (stereo not drawn) | -4.83
CCOCCc1nc(-c2cnn3c(C)cc(C)nc23)no1 | 3.53
CC(SCC(=O)NCCC#N)c1ccc(Cl)cc1 (stereo not drawn) | 10.6
O=C1CC(N(C(=O)c2ccc(Oc3ccccc3)cc2)C2CC2)C(=O)N1 (stereo not drawn) | -2.94
CN(CCCNS(=O)(=O)N1CCC2(CC1)OCCO2)c1ccccc1 | 9.13
COc1c(CNCc2ccccc2CN2CCOCC2)c(C)nn1C | -0.686
Cn1nnc(C2(NC(=O)c3ccccc3)CCCC2)n1 | -10.5
Cc1cc(C(=O)N(CCN(C)C)Cc2ccc(Cl)cc2)no1 | 0.242
Cc1cnc(NC(=O)NC(CCO)c2cccs2)s1 (stereo not drawn) | 5.53
Cc1cccc(OCCC(=O)N(C)CC(C)C#N)c1C (stereo not drawn) | -0.555
O=C(NS(=O)(=O)c1ccc2c(c1)CCC2)C1COCCO1 (stereo not drawn) | 10.4
Fc1cccc(NCc2ncc[nH]2)c1 | -9.16
Cc1cc(C(=O)N2CCN(c3ccncc3Cl)CC2)n(C)n1 | -9.1

Compound | cytotoxicity at 10 µM [%]
CN(CCc1ccccn1)C(=O)C(O)c1cc(Cl)cc(Cl)c1 (stereo not drawn) | -5.68
O=C(CCn1ccc2ccccc21)Nc1ccnn1CC1CCOC1 (stereo not drawn) | 2.56
COc1ncccc1CNC(=O)C1CC(=O)N(C)C1 (stereo not drawn) | -14.6
Cc1ccc(C)c2c(C)c(C(=O)NCCC(=O)N3CCOCC3)oc12 | 1.04
CC(C)C(=O)N1CCCN(C(=O)NC2CCc3ccccc3C2)CC1 (stereo not drawn) | -7.33
CC(C)c1noc(CS(=O)(=O)CC(=O)NCc2ccccc2)n1 | -10.5
CCN1CCC(CNCc2cc(OC)ccc2OC)C1 (stereo not drawn) | -2
Cc1cc(F)ccc1CN1CCCC2(C1)OCCO2 | -11.8
CCOC[C@@]12CCC[C@@H]1CN(C(=O)COc1ccccc1OC)C2 | -106
Cc1ccc(C(=O)N2C[C@@H](N3CCN(C)CC3)[C@H]3OCCC[C@H]32)cn1 | -113
Cc1nnc([C@@]23CCO[C@@H]2CCN(Cc2scnc2C)C3)o1 | -111
O=C(NC[C@]12COC[C@H]1CN(Cc1cccc(F)c1)C2)c1ccco1 | -66.7
CN1C(=O)CC(c2cnn(C)c2)C12CCN(C(=O)c1ccco1)CC2 (stereo not drawn) | -75.5
CC(C)NC(=O)c1ccc2nnc(C3CCN(S(C)(=O)=O)C3)n2c1 (stereo not drawn) | 3.5
Cc1ccc(C(=O)N2C[C@@H](OCc3cccnc3)[C@H]3OCCC[C@H]32)o1 | 4.74
O=S1(=O)C[C@@H]2[C@H](C1)N(Cc1ncc[nH]1)CCN2C/C=C/c1ccccc1 | 11.2
CCn1nc(C)c(C(C)NC(=O)c2cnc(N(C)C)nc2C)c1C (stereo not drawn) | 5.19
CC(C(=O)N1CCn2cncc2C1)N1C[C@@H](C)O[C@@H](C)C1 (stereo partly drawn) | 3.13
CCc1nc(C)c(C(=O)N(C)Cc2cnc3ccccn23)o1 | -1.94
CCCS(=O)(=O)N1CCC2(CCC(=O)N(CCc3cccnc3)C2)CC1 | -4.92
Cc1ncsc1CCN(C)Cc1cc2n(n1)CCN(Cc1ncc[nH]1)C2 | -22.2
O=C(c1ccc(-c2cn[nH]c2)nc1)N1CCC(N2CCOCC2)CC1 | 1.38

Compound | cytotoxicity at 10 µM [%]
Cc1nnsc1C(=O)N(C)Cc1nc(-c2ccccn2)no1 | 1.89
CC(C)(C)c1ncc(C(=O)N2CCC(N3CCSCC3)CC2)c(O)n1 | 0.382
CN1CCC(N2CCCC(C(=O)N3Cc4ccccc4C3)C2)CC1 (stereo not drawn) | 5.19
Cc1[nH]c(=O)[nH]c(=O)c1CC(=O)N1CCC(Oc2ccc(F)cc2)CC1 | 4.42
CC(O)c1cn(C2CCN(C(=O)C3(C)CCCCC3)CC2)nn1 (stereo not drawn) | -7.11
COCC1CCN(S(=O)(=O)c2ccc(C(=O)NCC(F)F)cc2)C1 (stereo not drawn) | 6.95
c1cc(-c2cn[nH]c2)ccc1CN1CCCCC1 | 1.58
OCCC1CN(c2ncnc3[nH]cnc23)CCN1Cc1ccccc1F (stereo not drawn) | 17
CCc1c(C)nc(C)nc1N1C[C@@H](CN(CC)CCO)[C@@H](CO)C1 | 1.5
O=C(CC1CCc2ccccc21)NC1(C(=O)O)CCCC1 (stereo not drawn) | -11.9
O=C(O)[C@]12CCCN(Cc3nccs3)[C@@H]1CCN(c1cnccn1)C2 | -0.911
Cn1cc(Cl)c(CN2CCn3nc(C(=O)Nc4ccccc4)cc3C2)n1 | -2.8
CCN1CC2(CCC1=O)CCN(CCOc1ccc(F)cc1)CC2 | 4.19
CCC(CO)N(Cc1ccco1)C(=O)c1cccc(C)c1O (stereo not drawn) | 0.126
CCn1nc(CNC(=O)C2CCCN(C(=O)COC)C2)c2ccccc21 (stereo not drawn) | -1.29
Cc1nccnc1N1Cc2cnc(CC(C)C)nc2C1 | 1.81
CCc1c(C)nn(C)c1NC(=O)N1CCCOC(Cn2cccn2)C1 (stereo not drawn) | -8.14
COc1ncc(C2CC(=O)NCc3nc4ccccn4c32)cn1 (stereo not drawn) | -9.75
CSCC[C@H](N)C(=O)NCc1cc2n(n1)CCCN(C1CCCCC1)C2 | -15.3
O=C(c1cc(COc2ccc3c(c2)OCO3)[nH]n1)N1CCOCC1 | -5.21
COCCCn1ccnc1-c1cnc(OC)nc1 | -13.6
Cc1ccc(Cl)cc1N1CCC(CNC(=O)Cn2cccn2)C1 (stereo not drawn) | -6.72

Compound | cytotoxicity at 10 µM [%]
COc1ccc(OC)c(C(O)CNC(=O)Nc2cc(C)nn2C)c1 (stereo not drawn) | -9.86
CC(=O)N1CCCCCC1C1CCN(c2ncccc2C#N)CC1 (stereo not drawn) | -7.13
Cc1nn(C)c(C)c1CC(=O)N1CCCN(c2cccnn2)CC1 | -2.1
Cc1nc(C)n(CC2CN(Cc3cccc(C#N)c3)CCO2)n1 (stereo not drawn) | -10.3
O=C(NCc1csc(Br)c1)c1ccc(=O)[nH]n1 | 1.66
COCCOc1ccc(NC(=O)N2CCCC2c2ccncc2)cn1 (stereo not drawn) | -3.49
Cc1nc2ccccc2nc1CN(C)CC1CCCN1c1cccnn1 (stereo not drawn) | 7.17
CCCN(Cc1cccnc1)C1CC(C)(C)NC(C)(C)C1 | -4.47
COc1cc(CNCc2ccco2)ccc1OCCO | 3.35
c1coc(CN2CCc3nnc(COc4cncnc4)n3CC2)c1 | 4.15
COCCNC(=O)[C@H]1C[C@@H]2CCN(c3ccccc3)C[C@H]2O1 | 2.78
c1cnc(NCc2nnn3c2CN(CC2CC2)CCC3)nc1 | -0.536
CS(=O)(=O)N1CCO[C@@H]2CN(Cc3ccc(F)cc3)CC[C@@H]2C1 | 6.86
CC(C)c1nc(-c2cc(C(=O)N3CCN(C)CC3)c3ccccn23)cs1 | 5.77
Cc1nc(CN2CC[C@@H](OCC3CC3)[C@@H]2Cc2cccnc2)cs1 | -4.38
O=C1[C@@H]2CCN(Cc3ccccn3)C[C@@H]2OCCN1c1ccccc1 | -73.7
Cc1ccc(CC(=O)N2Cc3nccn3CC(CN(C)C)C2)cc1 (stereo not drawn) | -9.58
Cn1cc(CN2CC[C@@H]3[C@@H]2CCN3C(=O)c2cccc(F)c2)cn1 | -66.4
N#Cc1ccc(C(=O)O)nc1C=Cc1cccc(Cl)c1 | 13
CC(C)=CCN1C[C@@H]2CC[C@H]1CN(C(=O)c1ccc3nc[nH]c3c1)C2 | -1.31
